Laboratory results taken from ChEMBL document CHEMBL1139261, “Synthesis and biological evaluation of a series of tangeretin-derived chalcones” (Bioorg Med Chem Lett, 2009).
Calls of active or inactive are those of the source. The rule behind the calls is not given here.

Tests used:
[1] = test system: KB; assay: Growth inhibition of human KB cells […] after 72 hrs by MTS assay; type: functional
Summary of the method: (§1)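 KB human buccal carcinoma cells incubated with chalcone for 72 h. Growth read by MTS assay and expressed as percent inhibition of cell growth.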

[2] = Inhibition of tubulin assembly
Summary of the method: (§2)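 Tubulin assembly followed by the Zavala and Guenard method, with compounds tested at 0.1 mg/ml (about 2 × 10^-4 M). IC50 is expressed as a ratio to the deoxypodophyllotoxin IC50.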

[3] = Inhibition of tubulin assembly assessed as ratio of IC50 for drug to IC50 for deoxypodophyllotoxin
[4] = test system: KB; assay: Antiproliferative activity against human KB cells after 72 hrs by MTS assay; type: functional, cell-based
[5] = test system: HL-60; assay: Induction of apoptosis in human HL60 cells assessed as fold activation of caspase 3/7 at 100 nM; type: functional
Summary of the method: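 HL60 human leukemia cells; caspase 3/7 activation measured using DEVD-AMC substrate; reported as fold activation at the optimal compound concentration.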

[6] = test system: Leishmania donovani; assay: Antileishmanial activity against Leishmania donovani MHOM/ET/1967/HU3 (LV9) promastigotes after 72 hrs by MTT assay; type: functional, organism-based
Summary of the method: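 Promastigotes of L. donovani LV9 clone (MHOM/ET/67/HU3) exposed to drug for 72 h. Viability read by MTT assay and IC50 derived.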

[7] = Selectivity index, ratio of IC50 for mouse macrophage to IC50 for Leishmania amazonensis LV9 ([…]/M1841) amastigotes
Summary of the method: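 Selectivity index is the IC50 for cytotoxicity against murine macrophages divided by the IC50 against L. amazonensis LV9 intracellular amastigotes. Amastigotes were assayed after 30 h incubation of infected macrophages with drug.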

[8] = test system: Leishmania amazonensis; assay: Antileishmanial activity against Leishmania amazonensis LV9 ([…]/M1841) amastigotes infected in mouse macrophage after 30 hrs by MTT assay; type: functional, organism-based
Summary of the method: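 Intracellular amastigotes of L. amazonensis LV9 (MPROB/BR/1972/M1841), isolated from lesions and purified, grown inside murine macrophages. Compounds incubated with infected macrophages for 30 h. IC50 reported.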

[9] = test system: KB; assay: Cytotoxicity against human KB cells; type: functional, cell-based; summary of the method: as §1
[10] = test system: P388; assay: Cytotoxicity against mouse P388 cells; type: functional, cell-based
[11] = test system: HL-60; assay: Induction of apoptosis in human HL60 cells assessed as fold activation of caspase 3/7 at 10 uM; type: functional
Summary of the method: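 HL60 human leukemia cells treated with compound. Caspase 3/7 activity measured with DEVD-AMC substrate and given as fold activation at the optimal compound concentration.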

[12] = Inhibition of tubulin assembly at 200 uM; summary of the method: as §2

In the case of COc1ccc(/C=C/C(=O)c2cc(OC)c(OC)c(OC)c2)cc1N, the “inhibition (INH)” value [1] is reported as 100%, the IC50 [2] is reported as 3.7 µM and the Ratio IC50 [3] is reported as 1. For the same compound, the IC50 [4] was 0.031 µM and the “fold change (FC)” value [5] was 3.6.
For COc1c(O)c(C(=O)/C=C/c2cccc([N+](=O)[O-])c2)c(OC)c(OC)c1OC, the IC50 [6] was 4.4 µM, the “inhibition (INH)” value [1] was 31% and the “Ratio IC50” value [7] was 2.5. For the same compound, the IC50 [8] was 26 µM.
Compound COc1c(O)c(OC)c(C(=O)/C=C/c2ccccc2)c(O)c1OC [PEDICIN] has an IC50 [2] of 300 µM and an IC50 [9] of 21.2 µM.
With COc1ccc(/C=C/C(=O)c2cc(OC)c(OC)c(OC)c2)cc1[N+](=O)[O-] the IC50 [6] was 2.8 µM, the “inhibition (INH)” value [1] was 44% and the Activity [8] was “inactive”.
COc1c(O)c(OC)c(OC)c(C(=O)/C=C/c2ccccc2)c1O [ISODIDYMOCARPIN] gave an IC50 [10] of 11.1 µM.
In the case of COc1cc(C(=O)/C=C/c2cccc([N+](=O)[O-])c2)cc(OC)c1OC, the IC50 [6] is reported as 0.4 µM, the “inhibition (INH)” value [1] is reported as 29% and the “Ratio IC50” value [7] is reported as 2.8. For the same compound, the IC50 [8] was 26 µM.
In the case of COc1ccc(/C=C/C(=O)c2cc(OC)c(OC)c(OC)c2)cc1O, the “inhibition (INH)” value [1] is reported as 100%, the IC50 [2] is reported as 4.3 µM and the Ratio IC50 [3] is reported as 1.3. For the same compound, the IC50 [4] was 0.017 µM and the “fold change (FC)” value [5] was 3.6.
For COc1ccc(/C=C/C(=O)c2c(O)c(OC)c(OC)c(OC)c2OC)cc1N, the IC50 [6] was 44 µM, the “inhibition (INH)” value [1] was 40% and the IC50 [2] was 14 µM. The Ratio IC50 [3] was 4.1, the Activity [8] was “inactive” and the “fold change (FC)” value [11] was 2.9.
For COc1ccc(/C=C/C(=O)c2c(O)c(OC)c(OC)c(OC)c2OC)cc1[N+](=O)[O-], the IC50 [6] was 5.3 µM, the “inhibition (INH)” value [1] was 43% and the inhibition [12] was < 30%. The Activity [8] was “inactive” and the “fold change (FC)” value [11] was 1.2.
With COc1ccc(/C=C/C(=O)c2c(OC)c(OC)c(OC)c(OC)c2OC)cc1[N+](=O)[O-] the “inhibition (INH)” value [1] was 19% and the inhibition [12] was < 30%.
With COc1ccc(/C=C/C(=O)c2c(OC)c(OC)c(OC)c(OC)c2OC)cc1N the “inhibition (INH)” value [1] was 29% and the inhibition [12] was < 30%.
In the case of COc1ccc(/C=C/C(=O)c2c(O)c(OC)c(OC)c(OC)c2OC)cc1O, the IC50 [6] is reported as 25 µM, the “inhibition (INH)” value [1] is reported as 49% and the IC50 [2] is reported as 13 µM. The Ratio IC50 [3] was 3.8, the Activity [8] was “inactive” and the “fold change (FC)” value [11] was 3.2.
With COc1ccc(/C=C/C(=O)c2c(OC)c(OC)c(OC)c(OC)c2OC)cc1O the IC50 [6] was 20 µM, the “inhibition (INH)” value [1] was 22% and the inhibition [12] was < 30%.
